According to paper PMC10718296 (RSC Advances, 2023):
Like-named read-outs stand apart in the source and are kept apart here.

How the values were obtained:
[1] = system: laryngeal carcinoma cell line (Hep-2); test: MTT-based cytotoxicity assay, Hep-2; type: cell-based, human; settings: read-out: Anticancer (IC50) Hep-2
In short: (§1)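 Cells seeded at 10 000/well in medium with 5% FBS and held 48 h at 37 °C, 5% CO₂, 100% humidity. Test compound at various concentrations added for 48 h under the same conditions, in triplicate, with compound-free medium as control. MTT (5 mg ml⁻¹ solution) added for 4 h at 37 °C, formazan dissolved in DMSO, A570 read. % inhibition = 100 − A(sample)/A(control) × 100.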

[2] = system: hepatocellular carcinoma cell line (HepG2); test: MTT-based cytotoxicity assay, HepG2; type: cell-based, human; settings: read-out: Anticancer (IC50) HepG2
In short: as §1

[3] = system: breast cancer cell line (MCF-7); test: MTT-based cytotoxicity assay, MCF-7; type: cell-based, human; settings: read-out: Anticancer (IC50) MCF-7
In short: as §1

[4] = system: human skin cancer cell line (A375); test: MTT-based cytotoxicity assay, A375; type: cell-based
In short: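 Cells seeded at 10 000/well in medium with 5% FBS, grown 48 h at 37 °C, 5% CO₂, then exposed to test compound at various concentrations (up to 100 μM) for 48 h, in triplicate; medium alone as control. MTT solution (5 mg ml⁻¹) added for 4 h at 37 °C, formazan dissolved in DMSO, absorbance read at 570 nm; inhibition % = 100 − (A sample/A control × 100).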

[5] = system: non-cancerous normal cell (Vero); test: MTT-based cytotoxicity assay, normal Vero cell; settings: for Cytotoxicity to non-cancerous cells (in words): cell viability assay up to 100 μM, Fig. 3
In short: as §1

[6] = MTT, 48 hours, average of three independent experiments
[7] = Homo sapiens, A-375, 48 h, read-out: Anticancer (IC50) A375, MTT, 48 hours, average of three independent experiments

Row | Compound | IC50 [1, 6] | IC50 [2, 6] | IC50 [3, 6] | IC50 ([4]; read-out: Anticancer (IC50) A375, MTT, 48 hours, average of three independent experiments) | IC50 ([5]; read-out: Anticancer (IC50) Vero, MTT, 48 hours, non-cancerous normal cell, average of three independent experiments) | IC50 ([1]; Homo sapiens, HEp-2, 48 h) | IC50 ([2]; Homo sapiens, HepG2, 48 h) | IC50 ([3]; Homo sapiens, MCF7, 48 h) | IC50 [4, 7] | Cytotoxicity to non-cancerous cells (in words) [5]
1 | 2-(2-Nitrophenyl)imidazo[1,2-a]pyrazin-3-amine [10l] | 64 ± 2.45 µM | 32 ± 4.64 µM | 80 ± 4.53 µM | 27 ± 5 µM | 67 ± 4.54 µM |  |  |  |  | 
2 | CC(C)(C)Nc1c(-c2ccc([N+](=O)[O-])cc2)nc2cnccn12 [10a, N-(tert-Butyl)-2-(4-nitrophenyl)imidazo[1,2-a]pyrazin-3-amine] |  |  |  |  |  | 50 ± 3.42 µM | 40 ± 2.52 µM | > 100 µM | 36 ± 3.1 µM | 
3 | CC(C)(C)Nc1c(-c2ccc(N)cc2)nc2cnccn12 [10b, 2-(4-Aminophenyl)-N-(tert-butyl)imidazo[1,2-a]pyrazin-3-amine] |  |  |  |  |  | 20 ± 1.64 µM | 18 ± 1.32 µM | 21 ± 1.64 µM | 16 ± 0.96 µM | non-toxic to non-cancerous cells
4 | Nc1c(-c2ccc([N+](=O)[O-])cc2)nc2cnccn12 [10c, 2-(4-Nitrophenyl)imidazo[1,2-a]pyrazin-3-amine] |  |  |  |  |  | 45 ± 1.6 µM | 30 ± 1.43 µM | 40 ± 3.8 µM | 24 ± 2.48 µM | 
5 | Nc1ccc(-c2nc3cnccn3c2N)cc1 [10d, 2-(4-Aminophenyl)imidazo[1,2-a]pyrazin-3-amine] |  |  |  |  |  | 38 ± 2.2 µM | 34 ± 2.64 µM | 30 ± 3.32 µM | 25 ± 1.45 µM | 
6 | CC(C)(C)Nc1c(-c2ccccc2[N+](=O)[O-])nc2cnccn12 [10e, N-(tert-Butyl)-2-(2-nitrophenyl)imidazo[1,2-a]pyrazin-3-amine] |  |  |  |  |  | 80 ± 1.37 µM | 40 ± 2.52 µM | 100 ± 8.64 µM | 34 ± 3.2 µM | 
7 | CC(C)(C)Nc1c(-c2ccccc2N)nc2cnccn12 [10f, 2-(2-Aminophenyl)-N-(tert-Butyl)imidazo[1,2-a]pyrazin-3-amine] |  |  |  |  |  | 25 ± 5.2 µM | 20 ± 4.64 µM | 26 ± 2.38 µM | 20 ± 1.57 µM | 
8 | Nc1ccccc1-c1nc2cnccn2c1N [10g, 2-(2-Aminophenyl)imidazo[1,2-a]pyrazin-3-amine] |  |  |  |  |  | 22 ± 2.15 µM | 25 ± 4.54 µM | 30 ± 1.24 µM | 20 ± 5.8 µM | 
9 | CN(C)c1ccc(-c2nc3cnccn3c2NC(C)(C)C)cc1 [10h, N-(tert-Butyl)-2-(4-(dimethylamino)phenyl)imidazo[1,2-a]pyrazin-3-amine] |  |  |  |  |  | 45 ± 0.5 µM | 34 ± 5.5 µM | 50 ± 6.41 µM | 30 ± 2.84 µM | 
10 | CN(C)c1ccc(-c2nc3cnccn3c2N)cc1 [10i, 2-(4-(Dimethylamino)phenyl)imidazo[1,2-a]pyrazin-3-amine] |  |  |  |  |  | 28 ± 3.1 µM | 26 ± 0.9 µM | 17 ± 0.52 µM | 16 ± 1.2 µM | non-toxic to non-cancerous cells
11 | O=[N+]([O-])c1ccc(-c2nc3cnccn3c2NC2CCCCC2)cc1 [10j, N-Cyclohexyl-2-(4-nitrophenyl)imidazo[1,2-a]pyrazin-3-amine] |  |  |  |  |  | 44 ± 6.4 µM | 40 ± 1.4 µM | 24 ± 0.15 µM | 25 ± 5.41 µM | 
12 | Nc1ccc(-c2nc3cnccn3c2NC2CCCCC2)cc1 [10k, 2-(4-Aminophenyl)-N-cyclohexylimidazo[1,2-a]pyrazin-3-amine] |  |  |  |  |  | 34 ± 4.56 µM | 28 ± 2.48 µM | 65 ± 2.41 µM | 30 ± 1.5 µM | 
13 | Nc1ccccc1-c1nc2cnccn2c1NC1CCCCC1 [10m, 2-(2-Aminophenyl)-N-cyclohexylimidazo[1,2-a]pyrazin-3-amine] |  |  |  |  |  | 28 ± 4.28 µM | 20 ± 2.15 µM | 44 ± 2.68 µM | 23 ± 1.5 µM | 
14 | CC(C)(C)Nc1c(-c2ccc([N+](=O)[O-])cc2)nc2ccccn12 [12a, N-(tert-Butyl)-2-(4-nitrophenyl)imidazo[1,2-a]pyridin-3-amine] |  |  |  |  |  | 32 ± 5.5 µM | 30 ± 2.5 µM | 55 ± 5.25 µM | 45 ± 2.5 µM | 
15 | CC(C)(C)Nc1c(-c2ccc(N)cc2)nc2ccccn12 [12b, 2-(4-Aminophenyl)-N-(tert-butyl)imidazo[1,2-a]pyridin-3-amine] |  |  |  |  |  | 11 ± 0.8 µM | 13 ± 1.2 µM | 11 ± 0.5 µM | 11 ± 0.07 µM | non-toxic to non-cancerous cells
16 | Nc1c(-c2ccc([N+](=O)[O-])cc2)nc2ccccn12 [12c, 2-(4-Nitrophenyl)imidazo[1,2-a]pyridin-3-amine] |  |  |  |  |  | 35 ± 2.4 µM | 48 ± 4.8 µM | > 100 µM | 50 ± 1.8 µM | 
17 | Nc1ccc(-c2nc3ccccn3c2N)cc1 [12d, 2-(4-Aminophenyl)imidazo[1,2-a]pyridin-3-amine] |  |  |  |  |  | 20 ± 5.8 µM | 35 ± 2.5 µM | 50 ± 1.82 µM | 38 ± 2.4 µM | 
18 | CC(C)(C)Nc1c(-c2ccccc2[N+](=O)[O-])nc2ccccn12 [12e, N-(tert-Butyl)-2-(2-nitrophenyl)imidazo[1,2-a]pyridin-3-amine] |  |  |  |  |  | 55 ± 0.4 µM | 62 ± 4.8 µM | > 100 µM | > 100 µM | 
19 | CC(C)(C)Nc1c(-c2ccccc2N)nc2ccccn12 [12f, 2-(2-Aminophenyl)-N-(tert-butyl)imidazo[1,2-a]pyridin-3-amine] |  |  |  |  |  | 28 ± 5 µM | 32 ± 0.1 µM | 24 ± 5.8 µM | 28 ± 1.5 µM | 
20 | Nc1c(-c2ccccc2[N+](=O)[O-])nc2ccccn12 [12g, 2-(2-Nitrophenyl)imidazo[1,2-a]pyridin-3-amine] |  |  |  |  |  | 50 ± 5.2 µM | > 100 µM | > 100 µM | 62 ± 2.4 µM | 
21 | Nc1ccccc1-c1nc2ccccn2c1N [12h, 2-(2-Aminophenyl)imidazo[1,2-a]pyridin-3-amine] |  |  |  |  |  | 44 ± 1.4 µM | 54 ± 1.5 µM | 61 ± 2.4 µM | 55 ± 1.5 µM | 
22 | CN(C)c1ccc(-c2nc3ccccn3c2NC(C)(C)C)cc1 [12i, N-(tert-Butyl)-2-(4-(dimethylamino)phenyl)imidazo[1,2-a]pyridin-3-amine] |  |  |  |  |  | 20 ± 2.7 µM | 19 ± 1.3 µM | 17 ± 0.92 µM | 12 ± 0.7 µM | non-toxic to non-cancerous cells
23 | CN(C)c1ccc(-c2nc3ccccn3c2N)cc1 [12j, 2-(4-(Dimethylamino)phenyl)imidazo[1,2-a]pyridin-3-amine] |  |  |  |  |  | 45 ± 5 µM | 35 ± 4.8 µM | 30 ± 5 µM | 25 ± 1.4 µM | 
24 | O=[N+]([O-])c1ccc(-c2nc3ccccn3c2NC2CCCCC2)cc1 [12k, N-Cyclohexyl-2-(4-nitrophenyl)imidazo[1,2-a]pyridin-3-amine] |  |  |  |  |  | 30 ± 8 µM | 40 ± 1.5 µM | 52 ± 0.8 µM | 41 ± 5 µM | 
25 | Nc1ccc(-c2nc3ccccn3c2NC2CCCCC2)cc1 [12l, 2-(4-Aminophenyl)-N-cyclohexylimidazo[1,2-a]pyridin-3-amine] |  |  |  |  |  | 20 ± 5.2 µM | 25 ± 0.2 µM | 35 ± 1.5 µM | 30 ± 0.1 µM | 
26 | COc1cccc2c1C(=O)c1c(O)c3c(c(O)c1C2=O)C[C@@](O)(C(=O)CO)C[C@@H]3O[C@H]1C[C@H](N)[C@H](O)[C@H](C)O1 [Doxorubicin, reference compound] |  |  |  |  |  | 10 ± 0.5 µM | 1.5 ± 0.09 µM | 0.85 ± 0.02 µM | 5.16 µM | 
